Shown are actives, neighbours in structure and some others; about 2.2% of the full set was active somewhere.
PDI inh = PDI (human) enzyme inhibition; P07237; AID 588391; inhibition, % at 10 µM; PDI insulin aggregation turbidity, A650, 90 min; hit rate 0.052% among 350,000;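 active means mean inhibition across replicates of 30% or more, whatever share of single replicates reach that level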
ERp5 block = inhibitors of human ERp5; Q15084; ERp5 insulin aggregation, absorbance 650 nm, 90 min; inhibition, % at 9.99 µM; hit rate 0.05% among 350,000;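 active means mean replicate inhibition above about 25%, with every replicate also reaching it, limit read from the data, passing the limit was not always enough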
Target sequence (Q15084 whole entry, looked up): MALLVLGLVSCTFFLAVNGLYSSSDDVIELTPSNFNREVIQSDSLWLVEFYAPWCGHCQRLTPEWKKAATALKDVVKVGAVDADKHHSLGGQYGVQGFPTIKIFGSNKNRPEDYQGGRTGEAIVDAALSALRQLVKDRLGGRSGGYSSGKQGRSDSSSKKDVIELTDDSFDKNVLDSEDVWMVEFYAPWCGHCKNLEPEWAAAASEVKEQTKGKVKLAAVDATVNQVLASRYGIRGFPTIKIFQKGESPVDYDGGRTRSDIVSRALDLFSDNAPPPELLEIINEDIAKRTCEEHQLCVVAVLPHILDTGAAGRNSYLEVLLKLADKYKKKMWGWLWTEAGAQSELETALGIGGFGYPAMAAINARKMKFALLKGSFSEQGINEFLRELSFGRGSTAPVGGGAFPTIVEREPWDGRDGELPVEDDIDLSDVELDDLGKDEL
FN deposit inh = fibronectin deposition inhibition; AH1F fibroblasts, Alexa488-fibronectin deposition fluorescence, overnight; AID 743247; hit rate 0.086% among 350,000; inhibition, % at 12.6 µM;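 active means mean inhibition across replicates of 30% or more, regardless of how many single replicates reach that level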;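 further: positive control wells lacked labelled fibronectin entirely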
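Material: AH1F fibroblast monolayer depositing Alexa488-labelled fibronectin into matrix | Input: 10000 AH1F cells/well | Medium: DMEM plus 2% serum, read in PBS | Reagent: Alexa488-fibronectin, 24 nM final in well | Compound dosing: One dose per compound, pinned | Schedule: 1 h adhesion, overnight exposure | Measured by: Fluorescence at 485 nm excitation, 525 nm emission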
PvdQ inh = P. aeruginosa PvdQ acylase inhibition; AID 488965; hit rate 0.063% among 340,000; purified PvdQ acylase, fluorescence plate reader; inhibition, % at 10 µM; in the data active means inhibition above about 30%, passing the limit was not always enough;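 further: 0% = vehicle neutral wells and 100% = reference inhibitor wells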
Env fusion inh = blocks HIV Env-driven cell-cell fusion; inhibition, % at 12.3 µM; hit rate 1.1% among 360,000; HeLa-JRFL Env/CEM21 cell fusion, luciferase;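 active means mean replicate inhibition score of at least 50 and every replicate individually at or above 50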;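 further: 0% = plate neutral controls and 100% = maraviroc near 300 nM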
Ecoli rRNA inh = inhibitors of bacterial rRNA selective over humanized ribosomes; E. coli WT GFP vs humanized-ribosome RFP mutants, fluorescence, 24 h; stronger effect = lower value; DMSO median 0, no signal -100; GFP signal change (wild-type ribosome), % (test concentration not listed); hit rate 1.6% among 350,000; AID 720706;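 active means significant combined selectivity score with lowered wild-type GFP, culture density cut under 30%, mutant RFP and density less affected; inactive means any of these conditions unmet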
* = called active by the depositor; ? = inconclusive; nt = not tested or not shown; [ ] = dose if it differs, or a comment.

SMILES | PDI inh | ERp5 block | FN deposit inh | PvdQ inh | Env fusion inh | Ecoli rRNA inh
CCN(CC(=O)Nc1cc(Cl)ccc1C)C(=O)c1ccc(=O)n(Cc2ccccc2)n1 | 7 | -3 | -1 | -11 | 110* | 2
CO[C@@H]1CN(C)C(=O)c2cc(NC(=O)Nc3ccccc3Cl)ccc2OC[C@@H](C)N(S(C)(=O)=O)C[C@H]1C | nt | nt | 6 | nt | 15[16.7 µM] | -6
C=C[C@@H](C)N(Cc1ccc(OC)cc1)S(=O)(=O)N(Cc1ccccc1)[C@H](C=C)C(C)C | 3 | 1 | 4 | -16 | 89* | 1
COc1cc(C(=O)NC(=S)NNC(=O)c2ccc3c(c2)OCO3)cc(OC)c1OC | -1 | -2 | -9 | -6 | 12 | -23*
CCC(=O)N1CCC2(CC1)CN(Cc1cc(F)ccc1F)[C@H](CO)c1[nH]c3cc(OC)ccc3c12 | nt | 4 | nt | nt | nt | 4
CCNC(=O)C[C@H]1CC[C@@H]2[C@H](COc3ccc(NC(=O)Cc4ccccc4)cc3C(=O)N2C)O1 | nt | 1 | 3 | nt | 0[16.7 µM] | 2
COc1cccc(CNC(=O)CCc2nnc3ccc(NCCCN4CCCC4=O)nn23)c1 | 5 | -2 | 30* | 4 | -22 | 5
O=C(NCc1ccc(Cl)cc1)C(=O)NCC(c1cccnc1)N1CCN(c2ccc(F)cc2)CC1 (configuration not stated) | 3 | -3 | -6 | -6 | 62* | 0
CC1CC(C)(C)NC(=S)N1CCCC(=O)Nc1ccc(Br)cc1 (configuration not stated) | -5 | 2 | 3 | 1 | 16 | -37*
COc1ccc(NC(=O)CCCOc2ccc(Cl)c(C)c2)cc1S(=O)(=O)N1CCOCC1 | 1 | 7 | 6 | -8 | 59* | -39
COc1ccc2c3c([nH]c2c1)[C@H](CO)N(C(=O)NC1CCCC1)CC31CN(S(C)(=O)=O)C1 | nt | -3 | nt | nt | nt | -2
COc1ccc(NC(=O)c2ccc3nc(C)sc3c2)cc1 | -5 | 0 | -1 | 8 | -35 | -8
C[C@@H]1CN([C@@H](C)CO)S(=O)(=O)c2ccc(C#CC(C)(C)O)cc2O[C@H]1CN(C)C(=O)C1CCC1 | nt | 2 | 2 | nt | -32[16.7 µM] | 1
O=C(Cc1ccncc1)N1CC[C@@H]2[C@H]1c1cc(-c3cccc(F)c3)ccc1N[C@@H]2CO | nt | nt | 0 | nt | nt | 10
CCOc1ccc(N(C)S(=O)(=O)c2cc(-c3cc(C)no3)ccc2CC)cc1 | -4 | 0 | -4 | -8 | 47 | -8
COC(=O)c1nn(-c2ccc(OC)cc2)c(=O)cc1Oc1ccccc1 | -4 | nt | 6 | -1 | 1 | nt
CC(C)NC(=O)Nc1ccc2c(c1)CC(=O)N(C)C[C@H](C)[C@H](CN(C)C(=O)NC(C)C)O2 | nt | nt | -8 | nt | nt | 3
C[C@H](CO)N1C[C@H](C)[C@H](CN(C)S(=O)(=O)c2ccccc2)OCCCC[C@H](C)Oc2ccc(NC(=O)Nc3ccc(F)cc3)cc2C1=O | nt | 0 | nt | nt | 1[16.7 µM] | -1
C[C@@H]1CN([C@H](C)CO)C(=O)Cc2cc(NC(=O)CCCCCC(=O)Nc3ccccc3N)ccc2O[C@@H]1CN(C)Cc1ccc(Oc2ccccc2)cc1 | nt | 0 | nt | nt | 56*[16.7 µM] | -4
c1ccc(SCc2nc3ccccc3s2)nc1 | 8 | 2 | 1 | 6 | -30 | -23*
Oc1cccc(C=Nc2cccc3ccccc23)c1O | 3 | 2 | 10 | 11 | 16 | -32*
Cc1cccc(C)c1-n1nnnc1C(C)(C)N1CCN(N=O)CC1 | -2 | 0 | 1 | -4 | 8 | 9
CCOC(=O)c1sc2ncc([N+](=O)[O-])cc2c1N | -1 | 1 | -6 | 17 | 13 | -36*
Cc1c(C(=O)N2CCN(c3ccccc3)CC2)oc2c1C(=O)CC(C)(C)C2 | 1 | 0 | 9 | -13 | 1 | -23*
Cc1c(-n2cc(C(=O)c3ccccc3O)cc(C#N)c2=O)c(=O)n(-c2ccccc2)n1C | 89* | nt | -11 | -7 | 15 | nt
SMILES | PDI inh | ERp5 block | FN deposit inh | PvdQ inh | Env fusion inh | Ecoli rRNA inh
CO[C@H]1CN(C)C(=O)c2cc(NC(=O)NC3CCCC3)ccc2OC[C@@H](C)NC[C@H]1C | nt | nt | -12 | nt | nt | 0
C[C@@H]1CCCCO[C@@H](CN(C)CC2CCCCC2)[C@H](C)CN([C@@H](C)CO)C(=O)c2cc(NC(=O)c3ccccc3)ccc2O1 | nt | 0 | 2 | nt | ? | 8
Cc1ccc(OCC(=O)Nc2ccccc2N2CCCC2)c(C)c1 | -3 | 1 | 11 | -26 | -20 | -27*
Cc1cccc(S(=O)(=O)N[C@H]2CC[C@H](CCn3cc(-c4ccccn4)nn3)O[C@H]2CO)c1 | nt | -4 | 1 | nt | -36[16.7 µM] | -3
CCOC(=O)c1cnc(SCC(=O)Nc2cc(OC)ccc2OC)nc1N | 2 | nt | 1 | 6 | 74* | nt
CO[C@H]1CN(C)C(=O)c2cc(NC(=O)c3ccccc3)ccc2OC[C@H](C)N(C(=O)CN(C)C)C[C@@H]1C | nt | 0 | -2 | nt | nt | 2
CCCCNC(=S)Nc1ccccc1Cc1ccccc1 | -3 | -5 | 11 | -4 | 6 | -43*
C[C@H](CO)N1C[C@H](C)[C@@H](CN(C)Cc2ccc(-c3ccccc3)cc2)Oc2ccc(NC(=O)CCCN(C)C)cc2C1=O | nt | 0 | -4 | nt | nt | 3
O=C(O)c1ccc(OCC(O)Cn2c3ccccc3c3ccccc32)cc1 (configuration not stated) | -3 | -18 | 3 | 0 | -7 | -46*
CC(C)CNC(=O)COC(=O)c1cc(S(=O)(=O)N2CCCCC2)ccc1N1CCOCC1 | 1 | nt | nt | -6 | nt | nt
CC/C(=C\C1CCCCC1)C(NP(=O)(c1ccccc1)c1ccccc1)c1ccccc1 (configuration not stated) | 1 | -1 | -19 | -14 | 107* | -3
C[C@@H]1CN([C@H](C)CO)C(=O)c2cc(NC(=O)Cc3ccccc3)ccc2O[C@@H]1CN(C)C(=O)Nc1ccccc1 | nt | -1 | nt | nt | 10[16.7 µM] | 3
CCOc1ccc(CN(C)C(=O)CCc2ccc(S(=O)(=O)N3CCCCCC3)cc2)cc1 | -7 | 2 | -2 | 9 | 65* | -34
COc1ccccc1-c1c(C(F)(F)F)oc2cc(OS(C)(=O)=O)ccc2c1=O | -2 | -1 | -1 | 0 | nt | -26*
COc1ccc(N(C)S(=O)(=O)c2cccc(C(=O)Nc3ccc(N4CCOCC4)cc3)c2)cc1 | -1 | 1 | 8 | -17 | 21 | -21*
COc1ccc(/C=C/C(=O)Nc2ccccc2C(=O)O)cc1 | 1 | 3 | 10 | 4 | -15 | -36*
O=C(c1ccccn1)N1CC2(C1)[C@H](c1ccccc1)[C@@H](CO)N2C(=O)C1CCCC1 | nt | 6 | -10 | nt | nt | -3
C=CCC[C@@H](Cc1ccc(F)cc1)C(=O)OC[C@@H](NC(=O)[C@H](CC=C)CC(=O)NCCO)C(C)(C)C | 12 | 0 | -8 | -11 | 102* | -3
COc1ccc(C(=O)O)cc1S(=O)(=O)N(CCc1ccccc1)Cc1ccccc1 | -4 | 2 | -7 | -4 | 0 | -36*
COc1ccc(-c2cc3nc(CCl)[nH]c(=O)c3s2)cc1 | 39* | 0 | -2 | -9 | 32 | 4
C/C=C/c1ccc([C@@H]2[C@H](CO)N(CCC(F)(F)F)C23CN(C(=O)COC)C3)cc1 | nt | 1 | nt | nt | nt | -1
CCC/C=C/c1ccc(CN2C(C(C)C)C(=O)N(Cc3cn(CC4CCCCC4)nn3)CCS2(=O)=O)cc1 (configuration not stated) | -8 | -1 | -2 | nt | 68* | -3
CCN(CC)S(=O)(=O)c1ccc(N2CCN(c3cccc(OC)c3)CC2)c([N+](=O)[O-])c1 | 2 | nt | -3 | 16 | 43 | nt

Source: PubChem BioAssay (Broad Institute)
